Test results taken from ChEMBL document CHEMBL4152228, “Structural-based design, synthesis, and antitumor activity of novel alloxazine analogues with potential selective kinase inhibition” (Eur J Med Chem, 2018).

How the values were obtained:
[1] = system: MCF7; test: Induction of apoptosis in human MCF7 cells assessed as late apoptotic cells at 10 uM after 72 hrs by annexin V-FITC/propidium iodide staining-based flow cytometric method (reference value: 2.6%); type: functional
[2] = system: MCF7; test: Induction of apoptosis in human MCF7 cells assessed as viable cells at 1 uM after 72 hrs by annexin V-FITC/propidium iodide staining-based flow cytometric method (reference value: 76%); type: functional; conditions: MCF7, 72 h, read-out: Activity
[3] = system: K562; test: Antiproliferative activity against human K562 cells after 72 hrs by MTT assay; type: functional, cell-based; conditions: K562, 72 h
[4] = system: HCT-116; test: Antiproliferative activity against human HCT116 cells after 72 hrs by MTT assay; type: functional, cell-based; conditions: HCT-116, 72 h
How it was run: (§1)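 MTT viability assay. Cells grown in RPMI-1640 with 10% heat-inactivated FBS, L-glutamine and 1% penicillin/streptomycin, used within 20 passages. Seeded at 5×10^3 cells/well, left overnight at 37 °C, then exposed to final concentrations of 0.005–50 µM (0.1% DMSO) for up to 72 h. MTT added for 3 h, formazan dissolved in DMSO, absorbance read at 550 nm. IC50 derived relative to untreated controls.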

[5] = system: MCF7; test: Induction of apoptosis in human MCF7 cells assessed as early apoptotic cells at 5 uM after 72 hrs by annexin V-FITC/propidium iodide staining-based flow cytometric method (reference value: 9%); type: functional
[6] = system: MCF7; test: Induction of apoptosis in human MCF7 cells assessed as early apoptotic cells at 10 uM after 72 hrs by annexin V-FITC/propidium iodide staining-based flow cytometric method (reference value: 9%); type: functional
[7] = system: MCF7; test: Induction of apoptosis in human MCF7 cells assessed as increase of early apoptotic cells at 1 to 10 uM after 72 hrs by annexin V-FITC/propidium iodide staining-based flow cytometric method relative to control; type: functional
How it was run: (§2)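 MCF-7 cells treated 72 h at final 1, 5, 10 µM, then annexin V-FITC/PI stained in pH 7.4 HEPES binding buffer and analysed by flow cytometry. Early or late apoptotic cell fraction expressed as percent change versus vehicle control: (sample − control)/control × 100. Triplicates.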

[8] = system: MCF7; test: Induction of apoptosis in human MCF7 cells assessed as necrotic cells at 1 uM after 72 hrs by annexin V-FITC/propidium iodide staining-based flow cytometric method (reference value: 12.6%); type: functional
[9] = system: MCF7; test: Ratio of increase in late apoptotic cells to early apoptotic cells in human MCF7 cells at 10 uM after 72 hrs by annexin V-FITC/propidium iodide staining-based flow cytometric method; type: functional
[10] = Antiproliferative activity against human WM793B cells after 72 hrs by MTT assay; type: functional, cell-based; how it was run: as §1
[11] = system: MCF7; test: Induction of apoptosis in human MCF7 cells assessed as viable cells at 5 uM after 72 hrs by annexin V-FITC/propidium iodide staining-based flow cytometric method (reference value: 76%); type: functional; conditions: MCF7, 72 h, read-out: Activity
[12] = system: MCF7; test: Antiproliferative activity against human MCF7 cells after 72 hrs by MTT assay; type: functional, cell-based; conditions: MCF7, 72 h; how it was run: as §1
[13] = system: MCF7; test: Induction of apoptosis in human MCF7 cells assessed as increase of early apoptotic cells after 72 hrs by annexin V-FITC/propidium iodide staining-based flow cytometric method; type: functional, cell-based; how it was run: as §2
[14] = system: MCF7; test: Induction of apoptosis in human MCF7 cells assessed as early apoptotic cells at 1 uM after 72 hrs by annexin V-FITC/propidium iodide staining-based flow cytometric method (reference value: 9%); type: functional
[15] = system: MCF7; test: Induction of apoptosis in human MCF7 cells assessed as necrotic cells at 5 uM after 72 hrs by annexin V-FITC/propidium iodide staining-based flow cytometric method (reference value: 12.6%); type: functional
[16] = system: MCF7; test: Induction of apoptosis in human MCF7 cells assessed as viable cells at 10 uM after 72 hrs by annexin V-FITC/propidium iodide staining-based flow cytometric method (reference value: 76%); type: functional; conditions: MCF7, 72 h, read-out: Activity
[17] = system: MCF7; test: Induction of apoptosis in human MCF7 cells assessed as late apoptotic cells at 5 uM after 72 hrs by annexin V-FITC/propidium iodide staining-based flow cytometric method (reference value: 2.6%); type: functional
[18] = system: MCF7; test: Induction of apoptosis in human MCF7 cells assessed as necrotic cells at 10 uM after 72 hrs by annexin V-FITC/propidium iodide staining-based flow cytometric method (reference value: 12.6%); type: functional
[19] = system: MCF7; test: Induction of apoptosis in human MCF7 cells assessed as late apoptotic cells at 1 uM after 72 hrs by annexin V-FITC/propidium iodide staining-based flow cytometric method (reference value: 2.6%); type: functional
[20] = system: A2780; test: Antiproliferative activity against human A2780 cells after 72 hrs by MTT assay; type: functional, cell-based; conditions: A2780, 72 h; how it was run: as §1
[21] = system: MCF7; test: Induction of apoptosis in human MCF7 cells assessed as increase of early apoptotic cells at 1 uM after 72 hrs by annexin V-FITC/propidium iodide staining-based flow cytometric method relative to control; type: functional
[22] = system: MCF7; test: Induction of apoptosis in human MCF7 cells assessed as increase of late apoptotic cells at 10 uM after 72 hrs by annexin V-FITC/propidium iodide staining-based flow cytometric method relative to control; type: functional; how it was run: as §2
[23] = target: Mitogen-activated protein kinase 3 (Homo sapiens) (UniProt P27361); test: Inhibition of ERK1 (unknown origin) at 10 uM by [33P]-ATP radiometric assay
How it was run: (§3)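 Radiometric kinase profiling: purified recombinant kinase (~10–50 nM final) with substrate, assay buffer and compound at 10 µM (control 10% DMSO). Started with 33P-ATP (50 µM stock, 0.8 µCi), run 30 min at ambient temperature, then spotted onto P81 phosphocellulose and washed in 1% phosphoric acid. Scintillation counted, no-substrate blank subtracted, single measurement, result given as % change versus control.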

[24] = target: Receptor tyrosine-protein kinase erbB-2 (Homo sapiens) (UniProt P04626); test: Inhibition of HER2 (unknown origin) at 10 uM by [33P]-ATP radiometric assay; how it was run: as §3
[25] = target: Fibroblast growth factor receptor 1 (Homo sapiens) (UniProt P11362); test: Inhibition of FGFR1 (unknown origin) at 10 uM by [33P]-ATP radiometric assay; how it was run: as §3
[26] = target: Cyclin-dependent kinase 16 (Homo sapiens) (UniProt Q00536); test: Inhibition of CDK16 (unknown origin) at 10 uM by [33P]-ATP radiometric assay; how it was run: as §3
[27] = target: Calcium/calmodulin-dependent protein kinase type 1 (Homo sapiens) (UniProt Q14012); test: Inhibition of CAMK1 (unknown origin) at 10 uM by [33P]-ATP radiometric assay; how it was run: as §3
[28] = target: Mitogen-activated protein kinase 8 (Homo sapiens) (UniProt P45983); test: Inhibition of JNK1 (unknown origin) at 10 uM by [33P]-ATP radiometric assay; how it was run: as §3
[29] = target: Casein kinase I isoform alpha (Homo sapiens) (UniProt P48729); test: Inhibition of CK1alpha1 (unknown origin) at 10 uM by [33P]-ATP radiometric assay; how it was run: as §3
[30] = target: Epidermal growth factor receptor (Homo sapiens) (UniProt P00533); test: Inhibition of EGFR (unknown origin) at 10 uM by [33P]-ATP radiometric assay; how it was run: as §3
[31] = target: Mast/stem cell growth factor receptor Kit (Homo sapiens) (UniProt P10721); test: Inhibition of c-KIT (unknown origin) at 10 uM by [33P]-ATP radiometric assay
How it was run: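 Radiometric kinase profiling: purified recombinant kinase (~10–50 nM final) with substrate, assay buffer and compound at 10 µM (control 10% DMSO). Started with 33P-ATP (50 µM stock, 0.8 µCi), run 30 min at ambient temperature, then spotted onto P81 phosphocellulose and washed in 1% phosphoric acid.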

[32] = target: Cyclin-dependent kinase 1/Cyclin A1 (Homo sapiens) (UniProt P06493+P78396); test: Inhibition of CDK1/cyclin A1 (unknown origin) at 10 uM by [33P]-ATP radiometric assay; type: protein-complex assay; how it was run: as §3
[33] = target: Calcium/calmodulin-dependent protein kinase type II subunit alpha (Homo sapiens) (UniProt Q9UQM7); test: Inhibition of CAMK2-alpha (unknown origin) at 10 uM by [33P]-ATP radiometric assay; how it was run: as §3
[34] = target: Hepatocyte growth factor receptor (Homo sapiens) (UniProt P08581); test: Inhibition of MET (unknown origin) at 10 uM by [33P]-ATP radiometric assay; how it was run: as §3
[35] = target: Protein kinase C beta type (Homo sapiens) (UniProt P05771); test: Inhibition of PCK-beta2 (unknown origin) at 10 uM by [33P]-ATP radiometric assay; how it was run: as §3
Chain of Protein kinase C beta type (Homo sapiens) (P05771 2-671 limits assumed): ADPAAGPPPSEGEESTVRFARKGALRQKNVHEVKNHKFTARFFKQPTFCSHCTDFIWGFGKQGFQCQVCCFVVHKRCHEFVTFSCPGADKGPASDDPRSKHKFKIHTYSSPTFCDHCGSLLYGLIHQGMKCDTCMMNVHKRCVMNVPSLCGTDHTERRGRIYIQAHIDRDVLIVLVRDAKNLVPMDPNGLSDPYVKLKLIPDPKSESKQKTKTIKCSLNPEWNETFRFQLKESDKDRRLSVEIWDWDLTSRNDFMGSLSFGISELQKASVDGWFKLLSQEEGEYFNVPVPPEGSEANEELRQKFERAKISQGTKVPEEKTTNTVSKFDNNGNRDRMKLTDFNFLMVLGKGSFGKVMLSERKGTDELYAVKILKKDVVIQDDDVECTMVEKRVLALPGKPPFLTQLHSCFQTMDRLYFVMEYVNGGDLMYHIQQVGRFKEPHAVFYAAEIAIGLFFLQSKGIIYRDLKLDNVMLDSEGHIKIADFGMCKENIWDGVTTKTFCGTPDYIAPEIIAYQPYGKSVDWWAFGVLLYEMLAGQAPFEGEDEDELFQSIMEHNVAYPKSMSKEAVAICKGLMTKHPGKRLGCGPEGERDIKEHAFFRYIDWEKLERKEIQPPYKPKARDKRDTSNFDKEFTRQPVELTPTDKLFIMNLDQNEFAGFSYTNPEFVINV

Chain of Receptor tyrosine-protein kinase erbB-2 (Homo sapiens) (P04626 whole entry): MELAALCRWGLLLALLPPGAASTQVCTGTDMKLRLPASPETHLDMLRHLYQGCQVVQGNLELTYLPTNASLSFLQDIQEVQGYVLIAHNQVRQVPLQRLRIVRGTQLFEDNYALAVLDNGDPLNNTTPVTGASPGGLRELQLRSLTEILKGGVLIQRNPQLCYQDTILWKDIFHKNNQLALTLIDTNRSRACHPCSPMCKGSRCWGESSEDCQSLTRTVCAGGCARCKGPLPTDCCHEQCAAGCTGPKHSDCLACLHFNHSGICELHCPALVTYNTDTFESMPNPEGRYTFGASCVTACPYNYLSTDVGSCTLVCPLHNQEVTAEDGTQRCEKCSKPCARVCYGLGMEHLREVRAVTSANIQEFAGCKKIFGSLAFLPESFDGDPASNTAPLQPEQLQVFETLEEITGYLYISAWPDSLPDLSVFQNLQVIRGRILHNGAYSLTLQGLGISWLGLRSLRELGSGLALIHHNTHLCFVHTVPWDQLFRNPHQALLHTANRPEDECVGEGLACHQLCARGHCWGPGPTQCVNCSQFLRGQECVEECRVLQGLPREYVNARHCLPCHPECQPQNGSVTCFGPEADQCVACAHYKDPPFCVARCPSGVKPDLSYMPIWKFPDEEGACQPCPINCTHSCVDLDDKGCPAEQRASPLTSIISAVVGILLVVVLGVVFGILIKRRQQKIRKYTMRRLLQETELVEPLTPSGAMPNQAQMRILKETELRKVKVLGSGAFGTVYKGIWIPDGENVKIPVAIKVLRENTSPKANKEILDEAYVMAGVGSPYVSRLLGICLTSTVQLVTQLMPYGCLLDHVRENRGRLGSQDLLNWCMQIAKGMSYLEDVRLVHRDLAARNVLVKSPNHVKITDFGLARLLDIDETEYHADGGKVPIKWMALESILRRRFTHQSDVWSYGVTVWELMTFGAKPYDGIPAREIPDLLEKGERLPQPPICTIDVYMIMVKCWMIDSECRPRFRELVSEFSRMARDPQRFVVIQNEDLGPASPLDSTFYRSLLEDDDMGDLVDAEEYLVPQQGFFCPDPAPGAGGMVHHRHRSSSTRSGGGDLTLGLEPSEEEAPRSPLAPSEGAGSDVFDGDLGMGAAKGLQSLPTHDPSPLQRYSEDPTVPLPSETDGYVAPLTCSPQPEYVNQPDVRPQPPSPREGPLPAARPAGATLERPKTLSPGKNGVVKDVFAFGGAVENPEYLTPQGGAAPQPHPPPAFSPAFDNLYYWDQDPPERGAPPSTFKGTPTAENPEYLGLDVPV
Chain of Mitogen-activated protein kinase 3 (Homo sapiens) (P27361 whole entry): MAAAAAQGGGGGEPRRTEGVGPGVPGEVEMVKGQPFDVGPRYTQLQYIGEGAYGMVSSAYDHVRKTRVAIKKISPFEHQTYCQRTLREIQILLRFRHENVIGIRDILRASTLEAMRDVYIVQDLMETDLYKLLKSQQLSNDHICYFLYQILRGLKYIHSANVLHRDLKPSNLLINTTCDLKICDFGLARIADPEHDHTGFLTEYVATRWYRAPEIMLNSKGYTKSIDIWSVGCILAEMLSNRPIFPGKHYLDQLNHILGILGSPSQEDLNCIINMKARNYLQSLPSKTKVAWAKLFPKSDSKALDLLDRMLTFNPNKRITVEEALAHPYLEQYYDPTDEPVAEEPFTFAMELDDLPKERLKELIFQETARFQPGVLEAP
Chain of Calcium/calmodulin-dependent protein kinase type II subunit alpha (Homo sapiens) (Q9UQM7 whole entry): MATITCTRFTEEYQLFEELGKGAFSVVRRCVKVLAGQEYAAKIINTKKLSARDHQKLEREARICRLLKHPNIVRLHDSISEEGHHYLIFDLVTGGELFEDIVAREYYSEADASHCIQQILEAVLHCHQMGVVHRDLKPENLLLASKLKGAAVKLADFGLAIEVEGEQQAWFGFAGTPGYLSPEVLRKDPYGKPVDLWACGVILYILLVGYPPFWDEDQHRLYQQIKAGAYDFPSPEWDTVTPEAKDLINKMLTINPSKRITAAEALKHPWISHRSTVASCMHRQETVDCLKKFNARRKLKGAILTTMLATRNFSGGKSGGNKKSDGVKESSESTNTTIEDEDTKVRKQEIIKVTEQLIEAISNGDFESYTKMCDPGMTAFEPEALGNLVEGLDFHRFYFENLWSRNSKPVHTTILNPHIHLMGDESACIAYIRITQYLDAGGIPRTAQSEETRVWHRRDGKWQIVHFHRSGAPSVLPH
Chain of Mitogen-activated protein kinase 8 (Homo sapiens) (P45983 whole entry, canonical isoform): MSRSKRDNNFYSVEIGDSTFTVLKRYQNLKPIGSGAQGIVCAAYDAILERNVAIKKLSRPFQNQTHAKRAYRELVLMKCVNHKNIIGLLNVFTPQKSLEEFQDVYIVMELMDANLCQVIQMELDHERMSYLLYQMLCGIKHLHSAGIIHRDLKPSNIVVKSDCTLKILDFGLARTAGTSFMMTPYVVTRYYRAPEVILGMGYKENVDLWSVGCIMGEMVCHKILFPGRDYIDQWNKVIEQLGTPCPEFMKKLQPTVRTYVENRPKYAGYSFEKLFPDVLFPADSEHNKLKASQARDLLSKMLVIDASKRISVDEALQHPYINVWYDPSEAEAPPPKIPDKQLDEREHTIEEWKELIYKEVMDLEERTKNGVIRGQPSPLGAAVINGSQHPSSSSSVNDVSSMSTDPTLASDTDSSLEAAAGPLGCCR
Chain of Cyclin-dependent kinase 16 (Homo sapiens) (Q00536 whole entry): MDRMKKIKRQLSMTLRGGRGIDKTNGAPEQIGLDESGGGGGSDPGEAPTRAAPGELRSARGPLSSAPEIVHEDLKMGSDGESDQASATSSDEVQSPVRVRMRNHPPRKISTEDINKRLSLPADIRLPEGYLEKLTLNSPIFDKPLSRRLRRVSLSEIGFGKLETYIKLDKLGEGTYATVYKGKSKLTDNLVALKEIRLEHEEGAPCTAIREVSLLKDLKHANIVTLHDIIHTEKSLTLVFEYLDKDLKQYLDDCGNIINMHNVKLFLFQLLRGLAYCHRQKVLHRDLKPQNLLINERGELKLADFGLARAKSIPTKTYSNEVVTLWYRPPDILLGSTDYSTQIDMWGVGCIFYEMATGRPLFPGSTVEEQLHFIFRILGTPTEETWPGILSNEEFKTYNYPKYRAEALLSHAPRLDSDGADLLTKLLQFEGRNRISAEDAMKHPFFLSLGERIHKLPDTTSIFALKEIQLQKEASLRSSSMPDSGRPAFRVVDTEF
Chain of Mast/stem cell growth factor receptor Kit (Homo sapiens) (P10721 whole entry): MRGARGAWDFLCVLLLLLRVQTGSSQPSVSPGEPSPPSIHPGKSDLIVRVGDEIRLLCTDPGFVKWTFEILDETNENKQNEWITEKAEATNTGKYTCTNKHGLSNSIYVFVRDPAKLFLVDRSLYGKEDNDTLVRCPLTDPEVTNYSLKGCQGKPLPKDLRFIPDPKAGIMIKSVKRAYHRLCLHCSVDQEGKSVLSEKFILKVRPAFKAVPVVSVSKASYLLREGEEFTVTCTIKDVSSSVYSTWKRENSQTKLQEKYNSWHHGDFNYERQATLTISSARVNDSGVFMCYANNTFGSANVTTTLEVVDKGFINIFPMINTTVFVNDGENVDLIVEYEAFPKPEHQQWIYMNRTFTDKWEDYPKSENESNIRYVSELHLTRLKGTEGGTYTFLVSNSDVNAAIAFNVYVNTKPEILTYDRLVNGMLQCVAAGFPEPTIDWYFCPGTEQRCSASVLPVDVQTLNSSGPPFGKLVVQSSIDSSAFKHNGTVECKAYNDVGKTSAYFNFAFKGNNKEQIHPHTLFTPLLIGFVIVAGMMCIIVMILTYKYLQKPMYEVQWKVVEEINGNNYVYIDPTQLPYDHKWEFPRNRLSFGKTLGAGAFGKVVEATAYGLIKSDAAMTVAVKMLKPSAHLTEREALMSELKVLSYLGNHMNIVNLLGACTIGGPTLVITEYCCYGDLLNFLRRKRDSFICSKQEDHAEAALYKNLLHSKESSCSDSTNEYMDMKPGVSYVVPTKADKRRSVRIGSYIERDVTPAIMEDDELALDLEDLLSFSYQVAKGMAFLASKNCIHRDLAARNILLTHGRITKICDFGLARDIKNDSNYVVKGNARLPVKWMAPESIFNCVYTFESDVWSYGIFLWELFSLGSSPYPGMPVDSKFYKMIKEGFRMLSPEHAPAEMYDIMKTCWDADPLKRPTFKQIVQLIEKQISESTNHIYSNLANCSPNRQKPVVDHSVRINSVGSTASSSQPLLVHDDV
Chain of Casein kinase I isoform alpha (Homo sapiens) (P48729 2-337 limits assumed): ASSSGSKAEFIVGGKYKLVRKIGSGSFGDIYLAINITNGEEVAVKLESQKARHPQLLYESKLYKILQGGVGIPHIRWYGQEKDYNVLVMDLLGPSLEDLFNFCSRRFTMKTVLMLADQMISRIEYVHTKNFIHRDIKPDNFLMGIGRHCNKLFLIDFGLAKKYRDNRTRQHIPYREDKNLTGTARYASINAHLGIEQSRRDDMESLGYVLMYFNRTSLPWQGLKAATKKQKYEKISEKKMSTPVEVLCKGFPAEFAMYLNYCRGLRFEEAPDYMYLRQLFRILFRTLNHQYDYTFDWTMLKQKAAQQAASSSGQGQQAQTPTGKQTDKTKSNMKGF

| IC50 [3] [µM] | IC50 [4] [nM] | IC50 [12] [nM] | IC50 [20] [nM] | SMILES | Activity [1] [%] | viability at 1 µM [2] [%] | Activity [5] [%] | Activity [6] [%] | Activity [8] [%] | IC50 [10] [µM] | viability at 5 µM [11] [%] | Activity [14] [%] | Activity [15] [%] | viability at 10 µM [16] [%] | Activity [17] [%] | Activity [18] [%] | Activity [19] [%] | also measured |
| --- | --- | --- | --- | --- | --- | --- | --- | --- | --- | --- | --- | --- | --- | --- | --- | --- | --- | --- |
| > 50 | 310 | 200 | 190 | O=c1[nH]c(NCc2ccc(CN3CCOCC3)cc2)nc2nc3ccc(Cl)cc3nc12 | 16.4 | 82.6 | 14 | 19.3 | 2.9 | 40.1 | 74.1 | 11.2 | 4 | 58 | 7.8 | 6.3 | 3.2 | fold change (FC) [7]: 2; Ratio [9]: 7; Activity [13]: Dose-dependent effect |
| > 50 | 140 | 160 | 340 | CC(Nc1nc2nc3ccccc3nc2c(=O)[nH]1)c1ccccc1 (configuration not stated) | 32 | 63.4 | 14.1 | 14.4 | 4 | > 50 | 71.2 | 22.1 | 5.1 | 45.8 | 9.7 | 7.9 | 10.5 | fold change (FC) [21]: >2; fold change (FC) [22]: 13 |
| 9.97 | 13000 | 11600 | 10100 | O=c1[nH]c(NCc2ccc(CN3CCCCC3)cc2)nc2nc3ccccc3cc12 | – | – | – | – | – | 39 | – | – | – | – | – | – | – | inhibition [23]: -1%; inhibition [24]: 33%; inhibition [25]: -4%; inhibition [26]: -5%; inhibition [27]: 5%; inhibition [28]: -7%; inhibition [29]: -6%; inhibition [30]: -3%; inhibition [31]: 32%; inhibition [32]: 18%; inhibition [33]: 1%; inhibition [34]: 0%; inhibition [35]: 4% |
